These results are taken from ChEMBL document CHEMBL3046309, “Dihydropiperazine neonicotinoid compounds. Synthesis and insecticidal activity” (J Agric Food Chem, 2003).

The source made the active and inactive calls. The rule behind the calls is not given here.

Experiment [1] concerns Aphis gossypii. Put plainly: Insecticidal activity against Aphis gossypii (cotton aphid) infested expanded cotyledon stage of summer crookneck squash seedlings assessed as mortality at 0.5 ppm applied as spray after 72 hr by dissecting binocular microscopic analysis relative to control. In kind it is functional. Put shortly:
(§1)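 Four replicate plants per rate; controls were eight plants sprayed with blank-stock diluent. Plants held 72 h at about 74 °F, 40% RH, 24 h photoperiod. Live nonwinged aphids were counted on cotyledon undersides. Percent control was calculated by Abbott's correction against the solvent blank.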

The test system of experiment [2] is Aphis gossypii. Put plainly: Insecticidal activity against Aphis gossypii (cotton aphid) infested expanded cotyledon stage of summer crookneck squash seedlings assessed as mortality at 5 ppm applied as spray after 72 hr by dissecting binocular microscopic analysis relative to control. The experiment is classed as functional. In outline:
as §1

Experiment [3] deals with Aphis gossypii. Put plainly: Insecticidal activity against Aphis gossypii (cotton aphid) infested expanded cotyledon stage of summer crookneck squash seedlings assessed as mortality at 50 ppm applied as spray after 72 hr by dissecting binocular microscopic analysis relative to control. In kind it is functional. Put shortly: as §1
Experiment [4] deals with T1, Nicotinic acetylcholine receptor alpha 5 subunit (Musca domestica, UniProt A9XFY4).
T1 sequence (A9XFY4 whole entry): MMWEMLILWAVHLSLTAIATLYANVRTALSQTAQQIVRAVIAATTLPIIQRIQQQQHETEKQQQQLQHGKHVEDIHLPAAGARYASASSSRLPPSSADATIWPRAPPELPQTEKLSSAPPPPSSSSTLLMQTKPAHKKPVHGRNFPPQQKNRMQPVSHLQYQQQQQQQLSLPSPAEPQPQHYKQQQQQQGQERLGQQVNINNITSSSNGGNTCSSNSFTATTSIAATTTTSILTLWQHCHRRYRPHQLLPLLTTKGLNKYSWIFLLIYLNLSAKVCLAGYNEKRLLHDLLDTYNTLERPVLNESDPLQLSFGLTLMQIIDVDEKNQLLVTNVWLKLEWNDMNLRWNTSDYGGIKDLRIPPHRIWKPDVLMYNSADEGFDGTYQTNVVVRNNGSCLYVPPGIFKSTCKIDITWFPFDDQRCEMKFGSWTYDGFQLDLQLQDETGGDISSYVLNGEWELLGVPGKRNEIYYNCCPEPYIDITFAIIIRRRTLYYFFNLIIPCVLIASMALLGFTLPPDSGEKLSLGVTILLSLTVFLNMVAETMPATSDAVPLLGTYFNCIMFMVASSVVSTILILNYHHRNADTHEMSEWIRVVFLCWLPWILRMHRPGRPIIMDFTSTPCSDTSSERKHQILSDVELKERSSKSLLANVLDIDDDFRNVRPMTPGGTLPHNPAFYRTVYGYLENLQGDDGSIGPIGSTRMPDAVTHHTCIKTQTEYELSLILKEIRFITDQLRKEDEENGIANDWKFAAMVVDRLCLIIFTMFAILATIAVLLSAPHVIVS
As to the kind of experiment: Displacement of [3H]imidacloprid from nicotinic acetylcholine receptor in Musca domestica (house fly) head membrane after 1 hr by liquid scintillation counting analysis. In outline: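 Housefly heads separated from liquid-nitrogen-frozen adults, homogenized in ice-cold sucrose/EDTA/Tris-HCl/PMSF buffer. Membranes were prepared by 1000g then twice 35000g spins, resuspended in 50 mM Tris-HCl pH 7.4 and stored at -80 °C. Binding buffer was 120 mM NaCl, 50 mM Tris-HCl pH 7.4, with [3H]imidacloprid at 2 nM final and DMSO ≤0.25%. Incubation 1 h at 22 °C, then GF/C filtration. Nonspecific binding was set with 10^-4 M nicotine. Three runs in triplicate.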

Experiment [5] deals with Nilaparvata lugens. As to the kind of experiment: Insecticidal activity against Nilaparvata lugens (brown plant hopper). In kind it is functional, organism-based.
Experiment [6] concerns Nephotettix cincticeps. As to the kind of experiment: Insecticidal activity against Nephotettix cincticeps (green rice leafhopper). In kind it is functional, organism-based.
The subject of experiment [7] is Bemisia tabaci. Put plainly: Insecticidal activity against Bemisia tabaci (sweet potato whitefly). The experiment is classed as functional, organism-based.
Experiment [8] relates to Aphis gossypii. As to the kind of experiment: Insecticidal activity against Aphis gossypii (cotton aphid) infested expanded cotyledon stage of summer crookneck squash seedlings assessed as mortality at 0.78 ppm applied as spray after 72 hr by dissecting binocular microscopic analysis relative to control. The experiment is classed as functional. In outline: as §1

The mortality is the share of the test organisms that died. As usually defined, the Ki is a dissociation constant, usually derived from enzyme kinetics or from competition with a known ligand. As to `CO/N=C1/NCCN(Cc2ccc(Cl)nc2)C1=O`, the mortality at 0.5 ppm in experiment [1] was determined as 50%. In experiment [2], the mortality at 5 ppm turned out to be 70%. In experiment [3], the mortality at 50 ppm amounted to 90%. Further, the Ki in experiment [4] stood at 1530 nM.

For the compound `O=C1/C(=N\S(=O)(=O)C(F)(F)F)NCCN1Cc1ccc(Cl)nc1`, the mortality at 0.5 ppm in experiment [1] is less than 50%. In addition, the mortality at 5 ppm in experiment [2] turned out to be 90%. The mortality at 50 ppm in experiment [3] came to 90%. For the same compound, the affinity in experiment [4], expressed as Ki, was 593 nM.

Turning to `CN1CCN(CC2CCOC2)/C(=N\C#N)C1=O` (stereo not drawn), the mortality at 5 ppm in experiment [2] is less than 50%. Besides, the mortality at 50 ppm in experiment [3] was less than 50%. In experiment [4], this compound displayed a Ki of 517 nM.

Turning to `CN1CCN=C(N(C#N)Cc2ccc(Cl)nc2)C1=O`, the mortality at 5 ppm in experiment [2] is less than 50%. Besides, in experiment [3], the mortality at 50 ppm is less than 50%.

With `CN1CCN(Cc2ccc(Cl)nc2)/C(=N/C#N)C1=O`, the result in experiment [5], in experiment [6] and in experiment [7] was Active. The mortality at 0.78 ppm in experiment [8] turned out to be 90%. The mortality at 50 ppm in experiment [3] came to 90%. Also, in experiment [4], the affinity, expressed as Ki, was 6 nM.

As to `CN1CCN(Cc2cnc(Cl)s2)/C(=N\C#N)C1=O`, in experiment [8], the mortality at 0.78 ppm is 70%. Also, the mortality at 50 ppm in experiment [3] was determined as 90%. This compound also gave a Ki in experiment [4] of 4 nM.

Turning to `CN(C)C(=O)/C(=N\C#N)N(C)Cc1ccc(Cl)nc1`, in experiment [2], the mortality at 5 ppm is less than 50%. In addition, the mortality at 50 ppm in experiment [3] stood at 50%. Besides, the Ki in experiment [4] is 3830 nM.

Take `N#C/N=C1/NCCN(Cc2ccc(Cl)nc2)C1=O`: the mortality at 0.5 ppm in experiment [1] is less than 50%. Besides, in experiment [2], the mortality at 5 ppm amounted to 50%. Besides, the mortality at 50 ppm in experiment [3] is 90%. Besides, in experiment [4], the Ki was determined as 441 nM.

With `O=C1NCCN(Cc2ccc(Cl)nc2)C1=O`, the mortality at 0.5 ppm in experiment [1] worked out at 50%. Moreover, the mortality at 5 ppm in experiment [2] came out at 90%. In experiment [3], the mortality at 50 ppm was 90%. The same compound had a Ki in experiment [4] of 400 nM.

Consider `O=C1/C(=N\O)NCCN1Cc1ccc(Cl)nc1`, for which the mortality at 0.5 ppm in experiment [1] was less than 50%. For the same compound, the mortality at 5 ppm in experiment [2] was 50%. The mortality at 50 ppm in experiment [3] stood at 70%.

Take `O=C1C(=S)NCCN1Cc1ccc(Cl)nc1`: the mortality at 0.5 ppm in experiment [1] was 50%. Further, the mortality at 5 ppm in experiment [2] came to 50%. In addition, the mortality at 50 ppm in experiment [3] stood at 90%. For the same compound, the affinity in experiment [4] corresponds to a Ki of 1780 nM.

Take `CN1C/C(=N\C#N)N(Cc2ccc(Cl)nc2)CC1=O`: the mortality at 5 ppm in experiment [2] is less than 50%. The mortality at 50 ppm in experiment [3] turned out to be 70%.

For the compound `N#C/N=C1\NCCN1Cc1ccc(Cl)nc1`, the mortality at 5 ppm in experiment [2] was determined as 90%. In experiment [3], the mortality at 50 ppm worked out at 90%. The compound also gave an inhibition constant (Ki) in experiment [4] of 17 nM.

Turning to `NC(=S)N/N=C1/NCCN(Cc2ccc(Cl)nc2)C1=O`, in experiment [2], the mortality at 5 ppm was less than 50%. Besides, in experiment [3], the mortality at 50 ppm was less than 50%. Affinity in experiment [4] was put at a Ki of 3920 nM.
